Measurements as given in ChEMBL document CHEMBL1125249, “Structure-affinity relationships of 12-sulfonyl derivatives of 5,8,8a,9,10,11,12,12a,13,13a-decahydro-6H-isoquino[2,1-g][1 ,6] naphthyridines at alpha-adrenoceptors” (J Med Chem, 1991).

Experiments:
[1] = target: T1, Adrenergic receptor alpha-2 (Rattus norvegicus) (UniProt P22086+P19328+P22909)
[2] = target: T2, Adrenergic receptor alpha-2 (Rattus norvegicus, UniProt P22086+P19328+P22909); test: Binding affinity to alpha-2 adrenergic receptor determined by measurement of [3H]yohimbine displacement from rat cortical membrane
T2 sequence (P22086 whole entry): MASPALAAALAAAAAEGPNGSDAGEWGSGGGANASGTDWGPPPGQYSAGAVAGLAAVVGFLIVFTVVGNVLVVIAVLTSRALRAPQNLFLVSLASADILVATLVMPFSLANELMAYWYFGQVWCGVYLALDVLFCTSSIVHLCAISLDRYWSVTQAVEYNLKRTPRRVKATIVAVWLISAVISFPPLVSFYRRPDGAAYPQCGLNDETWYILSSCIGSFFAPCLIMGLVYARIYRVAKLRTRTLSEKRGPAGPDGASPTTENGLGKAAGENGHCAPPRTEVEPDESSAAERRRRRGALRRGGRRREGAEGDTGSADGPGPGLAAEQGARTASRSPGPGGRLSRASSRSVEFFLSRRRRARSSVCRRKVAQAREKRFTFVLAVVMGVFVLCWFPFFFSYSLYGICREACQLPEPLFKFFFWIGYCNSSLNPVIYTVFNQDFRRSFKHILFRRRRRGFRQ
T2 sequence (P19328 whole entry): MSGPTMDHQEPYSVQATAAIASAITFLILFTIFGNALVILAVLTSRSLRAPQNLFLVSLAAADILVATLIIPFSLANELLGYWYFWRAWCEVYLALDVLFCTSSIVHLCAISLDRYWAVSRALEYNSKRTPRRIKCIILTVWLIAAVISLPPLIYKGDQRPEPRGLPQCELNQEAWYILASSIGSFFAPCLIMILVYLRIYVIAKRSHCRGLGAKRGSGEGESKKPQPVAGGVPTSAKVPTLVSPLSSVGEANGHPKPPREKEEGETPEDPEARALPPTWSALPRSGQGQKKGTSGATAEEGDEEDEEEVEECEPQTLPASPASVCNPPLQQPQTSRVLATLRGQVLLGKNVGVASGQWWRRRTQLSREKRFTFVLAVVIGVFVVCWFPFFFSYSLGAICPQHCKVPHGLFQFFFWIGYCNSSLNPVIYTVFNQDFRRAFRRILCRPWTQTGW
T2 sequence (P22909 whole entry): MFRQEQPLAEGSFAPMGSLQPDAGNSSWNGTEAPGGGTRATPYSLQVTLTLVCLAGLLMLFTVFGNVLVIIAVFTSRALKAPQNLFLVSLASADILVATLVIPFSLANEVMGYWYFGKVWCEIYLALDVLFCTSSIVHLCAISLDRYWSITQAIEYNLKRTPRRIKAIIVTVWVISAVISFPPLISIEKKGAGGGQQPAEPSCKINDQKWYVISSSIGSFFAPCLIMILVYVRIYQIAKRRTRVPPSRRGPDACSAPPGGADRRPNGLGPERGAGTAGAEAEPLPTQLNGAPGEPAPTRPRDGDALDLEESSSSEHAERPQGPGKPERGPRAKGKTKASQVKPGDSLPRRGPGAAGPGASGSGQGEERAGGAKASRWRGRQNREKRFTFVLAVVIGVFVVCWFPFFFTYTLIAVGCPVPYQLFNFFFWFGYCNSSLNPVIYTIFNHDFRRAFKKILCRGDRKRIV

[3] = target: T3, Adrenergic receptor alpha-1 (Rattus norvegicus, UniProt P15823+P23944+P43140); test: Binding affinity to alpha-1 adrenergic receptor determined by measurement of [3H]prazosin displacement from rat cortical membrane
T3 sequence (P15823 whole entry): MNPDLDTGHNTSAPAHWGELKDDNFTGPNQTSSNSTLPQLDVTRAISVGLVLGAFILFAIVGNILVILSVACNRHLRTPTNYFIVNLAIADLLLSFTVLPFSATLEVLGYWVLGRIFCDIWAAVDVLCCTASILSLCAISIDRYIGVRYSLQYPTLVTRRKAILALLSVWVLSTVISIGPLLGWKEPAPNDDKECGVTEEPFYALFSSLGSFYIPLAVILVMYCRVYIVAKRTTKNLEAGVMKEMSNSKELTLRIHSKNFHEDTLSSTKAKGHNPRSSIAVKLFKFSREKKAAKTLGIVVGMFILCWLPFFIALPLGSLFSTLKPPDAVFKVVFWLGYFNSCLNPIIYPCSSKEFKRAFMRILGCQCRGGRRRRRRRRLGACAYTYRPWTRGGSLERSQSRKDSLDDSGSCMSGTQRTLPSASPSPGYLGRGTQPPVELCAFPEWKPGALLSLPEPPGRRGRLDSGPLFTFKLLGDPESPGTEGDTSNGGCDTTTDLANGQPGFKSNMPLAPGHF
T3 sequence (P23944 whole entry): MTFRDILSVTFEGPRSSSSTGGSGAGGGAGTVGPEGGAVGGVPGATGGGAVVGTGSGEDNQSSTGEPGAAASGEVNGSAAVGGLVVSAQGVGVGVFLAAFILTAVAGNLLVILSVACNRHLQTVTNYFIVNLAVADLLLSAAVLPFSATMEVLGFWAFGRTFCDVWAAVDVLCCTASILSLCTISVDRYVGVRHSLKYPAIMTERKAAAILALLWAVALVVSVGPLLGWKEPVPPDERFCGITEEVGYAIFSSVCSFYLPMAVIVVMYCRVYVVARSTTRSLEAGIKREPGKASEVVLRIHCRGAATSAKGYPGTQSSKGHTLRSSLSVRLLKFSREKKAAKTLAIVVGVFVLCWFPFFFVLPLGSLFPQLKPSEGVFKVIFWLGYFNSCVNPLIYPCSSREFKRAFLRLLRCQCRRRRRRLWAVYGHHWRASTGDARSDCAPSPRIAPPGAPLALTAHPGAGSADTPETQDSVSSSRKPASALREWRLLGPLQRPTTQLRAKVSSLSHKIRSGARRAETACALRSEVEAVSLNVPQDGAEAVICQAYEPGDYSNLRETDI
T3 sequence (P43140 whole entry): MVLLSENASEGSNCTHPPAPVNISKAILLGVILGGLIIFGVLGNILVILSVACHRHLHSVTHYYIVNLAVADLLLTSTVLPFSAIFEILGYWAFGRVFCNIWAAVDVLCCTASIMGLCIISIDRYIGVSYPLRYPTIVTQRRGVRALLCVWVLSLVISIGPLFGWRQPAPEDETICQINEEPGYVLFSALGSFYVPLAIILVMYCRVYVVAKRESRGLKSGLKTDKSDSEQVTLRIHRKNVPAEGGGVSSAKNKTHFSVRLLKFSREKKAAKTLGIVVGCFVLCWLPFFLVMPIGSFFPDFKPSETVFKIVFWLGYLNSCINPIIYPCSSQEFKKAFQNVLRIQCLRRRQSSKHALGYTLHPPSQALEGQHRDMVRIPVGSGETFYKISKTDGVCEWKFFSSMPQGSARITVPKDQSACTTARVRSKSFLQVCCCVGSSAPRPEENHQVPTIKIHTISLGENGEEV
Procedure, shortened: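 Male Sprague-Dawley rat (150-200 g) cerebral cortex membranes, washed in 50 mM Tris-HCl/0.5 mM EDTA pH 7.4. 250 µg membrane protein incubated with 0.5 nM [3H]prazosin for 30 min at 25 °C in a 0.5 mL volume. Nonspecific binding defined by 10 µM phentolamine. IC50 estimated graphically; Ki calculated by Cheng-Prusoff.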

[4] = target: T1, Adrenergic receptor alpha-2 (Rattus norvegicus); remark: listed apart in the source
Cavia porcellus = species on record: Cavia porcellus; test: In vitro reversal of inhibitory effect of UK - 14304 on the contractile response of guinea pig ileum to field stimulation.; assay type: functional, organism-based; settings: read-out: pA2 (converted)
Procedure, shortened: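 Ileum from female Dunkin-Hartley guinea pigs (250-300 g) held in Tyrode solution at 37 °C, gassed with O2, under 1 g tension. Field stimulation at 0.1 Hz (1-ms pulses, supramaximal voltage), with isometric contractions recorded. Cumulative UK-14304 curves were run, the second taken as control. Antagonist was then applied for 40 min before repeat agonist curves.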

SMILES	ID50 [1] [mg/kg]	Log Ki [2]	Log Ki [3]	ID50 [4] [mg/kg]	Kb (Cavia porcellus) [nM]
CC(C)CS(=O)(=O)N1CCC[C@@H]2CN3CCc4ccccc4[C@@H]3C[C@@H]21	0.034	-8.77	-5.37	0.85	0.316
CCCS(=O)(=O)N1CCC[C@@H]2CN3CCc4ccccc4[C@@H]3C[C@@H]21	0.019	-8.73	-5.29	1.4	0.398
CCCCS(=O)(=O)N1CCC[C@@H]2CN3CCc4ccccc4[C@@H]3C[C@@H]21	0.036	-8.9	-5.64	0.9	1.26
CC(C)CS(=O)(=O)N1CCC[C@@H]2CN3CCc4cc5c(cc4[C@@H]3C[C@@H]21)OCO5	0.062	-8.17	-5.04	0.44	
O=S(=O)(c1ccccc1)N1CCC[C@@H]2CN3CCc4ccccc4[C@@H]3C[C@@H]21	0.053	-8.81	-5.31	> 10	
COCCS(=O)(=O)N1CCC[C@@H]2CN3CCc4cc(OC)ccc4[C@@H]3C[C@@H]21	0.09	-9.22	-5.03	0.3	
CCS(=O)(=O)N1CCC[C@@H]2CN3CCc4ccccc4[C@@H]3C[C@@H]21	0.019	-8.82	-4.97	1.1	5.01
COc1cc2c(cc1OC)[C@@H]1C[C@H]3[C@H](CCCN3S(C)(=O)=O)CN1CC2	0.38	-8.01	-4.46	1.6	
O=S(=O)(CCO)N1CCC[C@@H]2CN3CCc4ccccc4[C@@H]3C[C@@H]21	0.046	-8.16	-4.89	1.34	
CS(=O)(=O)N1CCC[C@@H]2CN3CCc4ccccc4[C@@H]3C[C@@H]21	0.0125	-8.77	-5.26	1.2	
COc1ccc2c(c1)CCN1C[C@@H]3CCCN(S(C)(=O)=O)[C@@H]3C[C@H]21	> 10	-6.32	< -5	> 10	316
COCCS(=O)(=O)N1CCC[C@@H]2CN3CCc4ccccc4[C@@H]3C[C@@H]21	0.062	-8.63	-5.13	0.24	
COc1ccc2c(c1)CCN1C[C@H]3CCCN(S(C)(=O)=O)[C@H]3C[C@@H]21 [DELEQUAMINE]	0.013	-9.18	-4.99	0.21	0.2
COc1ccc2c(c1)CCN1C[C@H]3CCCN(S(=O)(=O)CC(C)C)[C@H]3C[C@@H]21	0.022	-8.77	-5.41	0.41	
COc1ccc2c(c1)CCN1C[C@H]3CCCN(S(=O)(=O)N(C)C)[C@@H]3C[C@@H]21	0.027	-8.97	-5.57	0.17	0.501
CS(=O)(=O)N1CCC[C@@H]2CN3CCc4cc5c(cc4[C@@H]3C[C@H]21)OCO5		-9.19	-5.32		
c1ccc2c(c1)OCC(C1=NCCN1)O2 (centres undefined) [IDAZOXAN]	0.017			1.2	3.98
COc1ccc2c(c1)CCN1C[C@H]3CCCN(S(C)(=O)=O)[C@@H]3C[C@@H]21	0.0065			0.095	0.2
COC(=O)[C@@H]1[C@H]2C[C@H]3c4[nH]c5ccccc5c4CCN3C[C@@H]2CC[C@@H]1O	0.185			2.8	
CS(=O)(=O)N1CCC[C@@H]2CN3CCc4cc5c(cc4[C@@H]3C[C@@H]21)OCCO5	0.13	-8.8	-5.02	1.4	
Cc1ccc2c(c1)CCN1C[C@H]3CCCN(S(C)(=O)=O)[C@H]3C[C@@H]21		-9.15	-4.89		
O=S(=O)(c1ccc(Cl)cc1)N1CCC[C@@H]2CN3CCc4ccccc4[C@@H]3C[C@@H]21		-8.3	-5.19		
Nc1ccc(S(=O)(=O)N2CCC[C@@H]3CN4CCc5ccccc5[C@@H]4C[C@@H]32)cc1		-8.66	-5.33		
COc1ccc2c(c1)CCN1C[C@H]3CCCN(S(=O)(=O)Cc4ccccc4)[C@@H]3C[C@@H]21		-8.82	-5.13		
